1 compound from ChEMBL document CHEMBL2176894, “Cyanobacterial peptides as a prototype for the design of potent β-secretase inhibitors and the development of selective chemical probes for other aspartic proteases” (J Med Chem, 2012) can be followed below.

pIC50: −log10 of the molar value. Active and inactive are the calls of the source. The rule behind the calls is not given here.

The test system of series [1] is Nucleic Acid. Put plainly: Ratio of drug level in CF1 mouse brain to IC50 for inhibition of BACE1-mediated Abeta40/Abeta42 production in CHO 2B7 cells expressing wild type APP695. The class given is cell-based. In a few lines:
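CF-1 mice (8 weeks, 25−35 g) received 30 mg/kg i.p. in 5% DMSO/15% Solutol HS 15/10% EtOH/65% water and were killed 3 h post-dose. Cerebellum and cortex were homogenized in acetonitrile (1:10 w:v) with internal standard and quantified by HPLC-MS (MRM, negative ion). The cellular reference was CHO 2B7 (APP695 wt): 16 h treatment, 1% DMSO, secreted Aβ40/Aβ42 sandwich ELISA.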

Series [2] has as its target T1, Beta-secretase 1 (Homo sapiens, UniProt P56817). The conditions noted are these: H4, at 10 µM.
Series [3] can be described thus: Drug metabolism in human H4 cells lysates assessed as ester hydrolysis mediated formation of metabolites by HPLC-MS method. It counts as ADME, cell-based, Lysate. The method in brief:
(§1)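 H4 whole-cell lysate was diluted to 1 mg/mL protein in 0.1 M phosphate buffer, pH 7.4. Parent and acid hydrolysis product were extracted with EtOAc with internal standard. Quantitation was by HPLC-MS MRM against a calibration curve; n = 2.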

Series [4] has as its target Gamma-secretase (Homo sapiens) (UniProt Q96BI3+Q9NZ42+Q8WW43+P49768+Q92542+P49810). Put plainly: Inhibition of gamma secretase expressed in human H4 cells expressing BRI-C99 fusion protein assessed as C99 fragment accumulation fragment at 10 uM incubated for 16 hrs in by immunoblot. The class given is cell-based. The method in brief: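 H4 cells overexpressing Bri-C99 (400000/well) were kept in Opti-MEM with 1% serum and treated 16 h with test compound (10 μM), LY411575 (100 nM) or BACE1 inhibitor IV (1 μM). Cells were lysed in TBS/1% Triton X-100 and run on a 12% bis-tris gel. Blots were probed with CT-20 antibody for furin-generated C99 and read on an infrared imager.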
In general terms: Immunoblotting shows a protein as a band on a membrane.

Series [5] addresses T2, Cathepsin E (Homo sapiens, UniProt P14091).
T2 sequence (P14091 whole entry): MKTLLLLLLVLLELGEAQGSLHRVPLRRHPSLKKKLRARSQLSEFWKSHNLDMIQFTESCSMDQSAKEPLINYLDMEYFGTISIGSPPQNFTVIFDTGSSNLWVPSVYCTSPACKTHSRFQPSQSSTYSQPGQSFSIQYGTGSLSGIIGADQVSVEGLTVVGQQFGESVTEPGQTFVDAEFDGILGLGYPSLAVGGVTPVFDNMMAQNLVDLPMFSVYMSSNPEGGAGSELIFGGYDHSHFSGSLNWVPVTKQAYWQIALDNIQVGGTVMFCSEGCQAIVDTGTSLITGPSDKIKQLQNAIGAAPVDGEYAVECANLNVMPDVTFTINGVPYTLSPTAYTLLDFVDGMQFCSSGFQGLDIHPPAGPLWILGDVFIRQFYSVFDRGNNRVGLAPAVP
Briefly: Inhibition of cathepsin E by fluorescence assay.

Series [6] concerns the target Cathepsin D (Homo sapiens, UniProt P07339). Put plainly: Inhibition of cathepsin D by fluorescence assay.
The subject of series [7] is Brain. Briefly: Drug concentration in CF1 mouse brain at 30 mg/kg, ip measured 3 hrs post dose by HPLC-MS method relative to compound plasma concentration. It counts as ADME, organism-based. More on the design: dose 30 mg/kg, route intraperitoneal. The method in brief:
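CF-1 mice, 8 weeks old, 25−35 g, given 30 mg/kg i.p. in 5% DMSO/15% Solutol HS 15/10% EtOH/65% water; killed 3 h post-dose. Cerebellum and cortex homogenized in acetonitrile (1:10 w:v) containing internal standard, then re-extracted. Plasma was taken by cardiac puncture into K-EDTA. Levels were measured by HPLC-MS (MRM, negative ionization) and interpolated from a calibration curve.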

Series [8] deals with T1, Beta-secretase 1. Put plainly: Inhibition of BACE1 by fluorescence assay.
Series [9] concerns the target T1, Beta-secretase 1. Briefly: Inhibition of BACE1 expressed in CHO 2B7 cells expressing wild type APP695 assessed as reduction in Abeta40/Abeta42 levels incubated for 16 hrs by sandwich ELISA. It counts as cell-based.
Series [10] has as its target T1, Beta-secretase 1. Put plainly: Inhibition of BACE1 expressed in human H4 cells assessed as reduction in CTF levels at 10 uM incubated for 16 hrs by immunoblot. The class given is cell-based.
Series [11] deals with Mus musculus. Briefly: Reduction in […] in CF1 mouse at 30 mg/kg, ip measured 3 hrs post dose by sandwich ELISA. The class given is functional, organism-based. More on the design: dose 30 mg/kg. On the technique in general: In an ELISA, binding on a coated surface is turned into a signal by an enzyme label.
Series [12] deals with H4. Put plainly: Inhibition of Alpha secretase expressed in human H4 cells assessed as reduction in C83 levels at 10 uM incubated for 16 hrs by immunoblot. It counts as cell-based. The method in brief:
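H4 cells (3 × 10⁵/well) adhered 4−6 h in DMEM/10% FCS at 37 °C, then were switched to serum-free Ultraculture containing compound at 10 μM final for 16 h. Cells were lysed in NP40/deoxycholate buffer, and protein was equalized by BCA. Lysates were run on 10−20% tricine gels and immunoblotted with antibody to the APP C-terminal 20 residues (1:2000); C99 and C83 were imaged on an infrared system.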

The nature of series [13]: Permeability at 10 uM at pH 5.0 by PAMPA method. It counts as ADME. The settings on record: read-out: permeability. (PAMPA measures passive passage across an artificial lipid membrane.)
Series [14] deals with Serum. Put plainly: Drug metabolism in mouse serum assessed as ester hydrolysis mediated formation of metabolites by HPLC-MS method. It counts as ADME, cell-free. The method in brief:
(§2)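 Compound (10 μL of 25 μg/mL) was incubated with 100 μL mouse serum at 37 °C for 0, 1, 2, 4, 8, 12 and 24 h. The reaction was quenched with EtOAc plus internal standard, shaken 5 min, centrifuged at 16000g, and the organic layer dried and taken up in MeOH. Parent and ester-hydrolysis acid were quantified by HPLC-MS MRM interpolation; n = 2.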

Series [15] has as its system Serum. Briefly: Stability in mouse serum by HPLC-MS method. The class given is ADME, cell-free. The method in brief:
as §2

Series [16] can be described thus: Permeability at 10 uM at pH 7.4 by PAMPA method. The class given is ADME. The conditions noted are these: read-out: permeability. The method in brief: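 Filters were coated with BBB-1 lipid, with brain sink buffer in the acceptor. Plates were incubated 4 h at room temperature, humidified. Absorbance was read at 250−350 nm and Pe calculated. Triplicate; mean ± SD.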

Series [17] in a line: Stability in human H4 cells lysates by HPLC-MS method. It counts as ADME, cell-based, Lysate. In a few lines: as §1

T1 sequence (P56817 whole entry): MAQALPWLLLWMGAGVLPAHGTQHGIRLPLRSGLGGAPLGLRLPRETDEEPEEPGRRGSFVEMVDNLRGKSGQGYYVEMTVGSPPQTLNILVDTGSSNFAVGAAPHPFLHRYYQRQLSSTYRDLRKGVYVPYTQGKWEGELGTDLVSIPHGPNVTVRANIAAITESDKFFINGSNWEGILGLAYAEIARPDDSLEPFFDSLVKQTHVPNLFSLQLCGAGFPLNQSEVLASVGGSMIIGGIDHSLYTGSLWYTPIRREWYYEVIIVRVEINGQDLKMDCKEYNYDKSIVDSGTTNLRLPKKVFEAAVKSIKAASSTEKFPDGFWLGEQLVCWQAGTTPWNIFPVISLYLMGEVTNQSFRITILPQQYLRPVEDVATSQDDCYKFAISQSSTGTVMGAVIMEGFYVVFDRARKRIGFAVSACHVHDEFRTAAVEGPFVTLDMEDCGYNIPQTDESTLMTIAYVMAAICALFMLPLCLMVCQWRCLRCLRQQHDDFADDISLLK
Cathepsin D, sequence (P07339 65-162 limits assumed): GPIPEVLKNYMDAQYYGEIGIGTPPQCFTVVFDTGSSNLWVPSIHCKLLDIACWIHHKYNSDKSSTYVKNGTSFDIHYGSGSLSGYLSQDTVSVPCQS
Cathepsin D, sequence (P07339 169-412 limits assumed): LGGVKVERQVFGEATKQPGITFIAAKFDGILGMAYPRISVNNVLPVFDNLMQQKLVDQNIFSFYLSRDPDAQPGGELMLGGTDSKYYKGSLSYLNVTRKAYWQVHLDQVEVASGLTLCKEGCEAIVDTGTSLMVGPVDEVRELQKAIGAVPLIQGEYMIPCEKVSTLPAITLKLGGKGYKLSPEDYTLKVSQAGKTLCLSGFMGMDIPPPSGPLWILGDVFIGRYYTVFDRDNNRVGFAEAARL

What is called pIC50 is the IC50 on a negative log10 scale, so that one unit is a factor of ten. `COC(=O)[C@@H]1CCCN1C(=O)[C@@H](Cc1ccccc1)N(C)C(=O)[C@H](C)NC(=O)[C@H](CC(C)C)NC(=O)C[C@H](O)[C@H](Cc1ccccc1)NC(=O)c1cc(NS(C)(=O)=O)cc(C(=O)N[C@H](C)c2ccccc2)c1`: in series [1], the Ratio was 3. The inhibition result in series [2] and in [10] was “Active” each time. Moreover, the Drug metabolism result in series [3] and in series [14] was “Active” throughout. The inhibition entry in [4] and in series [12] was “inactive” in each case. Also, the pIC50 in series [5] was 6.68; in [6], 7.95; in series [8], 6.89; in series [9] it was 7.00. For the same compound, the Drug uptake in series [7] stood at 2.5%. For the same compound, in series [11], the outcome was inactive. For the same compound, the Papp at 10 µM in series [13] worked out at 10.7 ×10⁻⁶ cm/s; in series [16], 8.58 ×10⁻⁶ cm/s. Moreover, the Stability result in [15] and in series [17] was “Stable” in each case.
